Experimental data from ChEMBL document CHEMBL1122431, “Carbocyclic analogues of 5-substituted uracil nucleosides: synthesis and antiviral activity” (1983).
Converted amounts (≈) assume the structure as drawn.

Legend:
Type in all cases: functional
Human alphaherpesvirus 1 [1] = assay: Antiviral activity against herpes simplex virus(1) strain 377, expressed as virus rating
Procedure, shortened: (§1)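 Inhibition of virus-induced cytopathogenic effect (CPE) in primary rabbit kidney cell cultures challenged with HSV-1 strain 377 or HSV-2 strain MS. HSV-2 testing followed the same procedure. Activity was scored as a virus rating (VR).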

Human alphaherpesvirus 1 [2] = assay: Antiviral activity against herpes simplex virus(1) strain 377.; procedure, shortened: as §1
Human alphaherpesvirus 1 [3] = assay: Antiviral activity against herpes simplex virus(1) strain 377, expressed as virus rating. Experiment 2; procedure, shortened: as §1
Human alphaherpesvirus 1 [4] = assay: Antiviral activity against herpes simplex virus(1) strain 377, expressed as virus rating. Experiment 1; procedure, shortened: as §1
Human alphaherpesvirus 1 [5] = assay: Antiviral activity against herpes simplex virus(1) strain 377, expressed as virus rating. Experiment 4; procedure, shortened: as §1
Human alphaherpesvirus 1 [6] = assay: Minimum inhibitory concentration (MIC50) in Herpes simplex virus type-1 (HSV-1) using 377 strain. Experiment 4
Procedure, shortened: (§2)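 Inhibition of virus-induced CPE in primary rabbit kidney cell cultures infected with HSV-1 strain 377 or HSV-2 strain MS. Potency was taken as the minimum inhibitory concentration (MIC50), in μg/mL, alongside the virus rating.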

Human alphaherpesvirus 2 [7] = assay: Minimum inhibitory concentration (MIC50) in Herpes simplex virus type-2 (HSV-2) using MS strain. Experiment 2; procedure, shortened: as §2
Human alphaherpesvirus 1 [8] = assay: Minimum inhibitory concentration (MIC50) in Herpes simplex virus type-1 (HSV-1) using 377 strain. Experiment 3; procedure, shortened: as §2
Human alphaherpesvirus 2 [9] = assay: Antiviral activity against herpes simplex virus(2) strain MS expressed as virus rating. Experiment 2; procedure, shortened: as §1
Human alphaherpesvirus 1 [10] = assay: Minimum inhibitory concentration (MIC50) in Herpes simplex virus type-1 (HSV-1) using 377 strain. Experiment 2; procedure, shortened: as §2
Human alphaherpesvirus 2 [11] = assay: Antiviral activity against herpes simplex virus(2) strain MS expressed as virus rating. Experiment 1; procedure, shortened: as §1
Human alphaherpesvirus 1 [12] = assay: Minimum inhibitory concentration (MIC50) in Herpes simplex virus type-1 (HSV-1) using 377 strain. Experiment 1; procedure, shortened: as §2
Human alphaherpesvirus 2 [13] = assay: Minimum inhibitory concentration (MIC50) in Herpes simplex virus type-2 (HSV-2) using MS strain. Experiment 1; procedure, shortened: as §2
Human alphaherpesvirus 1 [14] = assay: Antiviral activity against herpes simplex virus(1) strain 377, expressed as virus rating. Experiment 3; procedure, shortened: as §1
Human alphaherpesvirus 2 [15] = assay: Antiviral activity against herpes simplex virus(2) strain MS expressed as virus rating; procedure, shortened: as §1
Human alphaherpesvirus 1 [16] = assay: Minimum inhibitory concentration (MIC50) in Herpes simplex virus type-1 (HSV-1) using 377 strain.; procedure, shortened: as §2
Human alphaherpesvirus 2 [17] = assay: Minimum inhibitory concentration (MIC50) in Herpes simplex virus type-2 (HSV-2) using MS strain.; procedure, shortened: as §2
Human alphaherpesvirus 1 [18] = assay: Minimum inhibitory concentration (MIC50) in Herpes simplex virus type-1 (HSV-1) using 377 strain. Experiment 2.; procedure, shortened: as §2
Human alphaherpesvirus 2 [19] = assay: Minimum inhibitory concentration (MIC50) in Herpes simplex virus type-2(HSV-2) using MS strain.; procedure, shortened: as §2
Human alphaherpesvirus 1 [20] = assay: Minimum inhibitory concentration (MIC50) in Herpes simplex virus type-1(HSV-1) using 377 strain.; procedure, shortened: as §2
Human alphaherpesvirus 2 [21] = assay: Antiviral activity against herpes simplex virus(2) strain MS expressed as virus rating.; procedure, shortened: as §1
Human alphaherpesvirus 1 [22] = assay: Minimum inhibitory concentration (MIC50) in Herpes simplex virus type-1 (HSV-1) using 377 strain at 0.9 virus rating. Experiment 2; procedure, shortened: as §2

Structure (SMILES): CC(=O)OCC1CC(OC(C)=O)C(n2cc(Br)c(=O)[nH]c2=O)C1 (stereo not given)
- Virus rating (Human alphaherpesvirus 1 [1]): 0

Structure (SMILES): O=c1[nH]c(=O)n(C2CC(CO)C(O)C2O)cc1Br (stereo not given)
- Virus rating (Human alphaherpesvirus 1 [2]): 0

Structure (SMILES): O=c1[nH]c(=O)n(C2CC(CO)C(O)C2O)cc1F (stereo not given)
- Virus rating (Human alphaherpesvirus 1 [2]): 0

Structure (SMILES): O=c1ccn(C2CC(O)C(CO)C2)c(=O)[nH]1 (stereo not given)
- Virus rating (Human alphaherpesvirus 1 [1]): 0

Structure (SMILES): O=c1[nH]c(=O)n([C@@H]2C[C@H](CO)[C@@H](O)C2)cc1I
- Virus rating (Human alphaherpesvirus 1 [3]): 7.1
- Virus rating (Human alphaherpesvirus 1 [4]): 6.5
- Virus rating (Human alphaherpesvirus 1 [5]): 7.4
- MIC50 (Human alphaherpesvirus 1 [6]): 0.4 µg/mL (≈ 1.14 µM)
- MIC50 (Human alphaherpesvirus 2 [7]): 20 µg/mL (≈ 56.8 µM)
- MIC50 (Human alphaherpesvirus 1 [8]): 0.1 µg/mL (≈ 0.284 µM)
- Virus rating (Human alphaherpesvirus 2 [9]): 3.4
- MIC50 (Human alphaherpesvirus 1 [10]): 0.3 µg/mL (≈ 0.852 µM)
- Virus rating (Human alphaherpesvirus 2 [11]): 2.9
- MIC50 (Human alphaherpesvirus 1 [12]): 0.4 µg/mL (≈ 1.14 µM)
- MIC50 (Human alphaherpesvirus 2 [13]): 32 µg/mL (≈ 90.9 µM)
- Virus rating (Human alphaherpesvirus 1 [14]): 7.9

Structure (SMILES): Nc1ncnc2c1ncn2[C@@H]1O[C@H](CO)[C@@H](O)[C@@H]1O [VIDARABINE]
- Virus rating (Human alphaherpesvirus 1 [1]): 2.7
- Virus rating (Human alphaherpesvirus 2 [15]): 2.3
- MIC50 (Human alphaherpesvirus 1 [16]): 9.8 µg/mL (≈ 36.7 µM)
- MIC50 (Human alphaherpesvirus 2 [17]): 20.1 µg/mL (≈ 75.2 µM)

Structure (SMILES): O=c1[nH]c(=O)n(C2CC(CO)CC2O)cc1F (stereo not given)
- Virus rating (Human alphaherpesvirus 1 [2]): 0

Structure (SMILES): Cc1cn([C@@H]2C[C@H](CO)[C@@H](O)C2)c(=O)[nH]c1=O
- Virus rating (Human alphaherpesvirus 2 [15]): 3.2
- MIC50 (Human alphaherpesvirus 1 [16]): 0.8 µg/mL (≈ 3.33 µM)
- Virus rating (Human alphaherpesvirus 1 [2]): 5.4
- MIC50 (Human alphaherpesvirus 2 [17]): 7 µg/mL (≈ 29.1 µM)

Structure (SMILES): Nc1cn(C2CC(CO)CC2O)c(=O)[nH]c1=O (stereo not given)
- Virus rating (Human alphaherpesvirus 1 [2]): 0

Structure (SMILES): O=c1ccn(C2CC(CO)CC2O)c(=O)[nH]1 (stereo not given)
- Virus rating (Human alphaherpesvirus 1 [2]): 0

Structure (SMILES): O=c1ccn(C2CC(CO)C(O)C2O)c(=O)[nH]1 (stereo not given)
- Virus rating (Human alphaherpesvirus 1 [2]): 0

Structure (SMILES): Nc1cn(C2CC(O)C(CO)C2)c(=O)[nH]c1=O (stereo not given)
- Virus rating (Human alphaherpesvirus 1 [1]): 0.1

Structure (SMILES): Cc1cn(C2CC(CO)CC2O)c(=O)[nH]c1=O (stereo not given)
- Virus rating (Human alphaherpesvirus 1 [2]): 0.4

Structure (SMILES): O=c1[nH]c(=O)n([C@H]2C[C@H](O)[C@@H](CO)O2)cc1I [IDOXURIDINE]
- Virus rating (Human alphaherpesvirus 1 [1]): 7.4
- Virus rating (Human alphaherpesvirus 2 [15]): 5
- MIC50 (Human alphaherpesvirus 1 [16]): 0.3 µg/mL (≈ 0.847 µM)
- MIC50 (Human alphaherpesvirus 2 [17]): 1 µg/mL (≈ 2.82 µM)

Structure (SMILES): CC(=O)OCC1CC(n2cc(I)c(=O)[nH]c2=O)CC1OC(C)=O (stereo not given)
- Virus rating (Human alphaherpesvirus 1 [3]): 1.6
- Virus rating (Human alphaherpesvirus 1 [4]): 2.4
- MIC50 (Human alphaherpesvirus 1 [12]): 10 µg/mL (≈ 22.9 µM)
- MIC50 (Human alphaherpesvirus 1 [18]): 25 µg/mL (≈ 57.3 µM)

Structure (SMILES): O=c1[nH]c(=O)n(C2CC(O)C(CO)C2)cc1Br (stereo not given)
- MIC50 (Human alphaherpesvirus 2 [19]): 32 µg/mL (≈ 105 µM)
- Virus rating (Human alphaherpesvirus 2 [15]): 1.5
- Virus rating (Human alphaherpesvirus 1 [2]): 6.2
- MIC50 (Human alphaherpesvirus 1 [20]): 0.3 µg/mL (≈ 0.983 µM)

Structure (SMILES): CNc1cn(C2CC(CO)C(O)C2O)c(=O)[nH]c1=O (stereo not given)
- Virus rating (Human alphaherpesvirus 1 [2]): 0

Structure (SMILES): O=c1[nH]c(=O)n([C@H]2C[C@H](O)[C@@H](CO)O2)cc1F [FLOXURIDINE]
- Virus rating (Human alphaherpesvirus 2 [15]): 0
- Virus rating (Human alphaherpesvirus 1 [2]): 0

Structure (SMILES): CN(C)c1cn(C2CC(O)C(CO)C2)c(=O)[nH]c1=O (stereo not given)
- Virus rating (Human alphaherpesvirus 1 [2]): 0

Structure (SMILES): CNc1cn(C2CC(CO)CC2O)c(=O)[nH]c1=O (stereo not given)
- Virus rating (Human alphaherpesvirus 1 [2]): 0

Structure (SMILES): CNc1cn(C2CC(O)C(CO)C2)c(=O)[nH]c1=O (stereo not given)
- Virus rating (Human alphaherpesvirus 1 [3]): 3.9
- Virus rating (Human alphaherpesvirus 1 [4]): 4.2
- MIC50 (Human alphaherpesvirus 1 [8]): 25 µg/mL (≈ 97.9 µM)
- MIC50 (Human alphaherpesvirus 2 [17]): 229 µg/mL (≈ 897 µM)
- Virus rating (Human alphaherpesvirus 2 [21]): 1.2
- MIC50 (Human alphaherpesvirus 1 [10]): 15 µg/mL (≈ 58.8 µM)
- MIC50 (Human alphaherpesvirus 1 [12]): 10 µg/mL (≈ 39.2 µM)
- Virus rating (Human alphaherpesvirus 1 [14]): 4.5

Structure (SMILES): O=c1[nH]c(=O)n(C2CC(CO)C(O)C2O)cc1CO (stereo not given)
- Virus rating (Human alphaherpesvirus 1 [1]): 0.3
- Virus rating (Human alphaherpesvirus 2 [15]): 0

Structure (SMILES): Nc1cn(C2CC(CO)C(O)C2O)c(=O)[nH]c1=O (stereo not given)
- Virus rating (Human alphaherpesvirus 1 [2]): 0

Structure (SMILES): O=c1[nH]c(=O)n(C2CC(CO)CC2O)cc1I (stereo not given)
- Virus rating (Human alphaherpesvirus 1 [2]): 0

Structure (SMILES): CCCCNc1cn(C2CC(O)C(CO)C2)c(=O)[nH]c1=O (stereo not given)
- MIC50 (Human alphaherpesvirus 1 [16]): 290 µg/mL (≈ 975 µM)
- Virus rating (Human alphaherpesvirus 1 [2]): 2
- MIC50 (Human alphaherpesvirus 2 [17]): 1000 µg/mL (≈ 3360 µM)
- Virus rating (Human alphaherpesvirus 2 [21]): 0.7

Structure (SMILES): CC(=O)OCC1CC(n2cc(Br)c(=O)[nH]c2=O)CC1OC(C)=O (stereo not given)
- Virus rating (Human alphaherpesvirus 1 [3]): 0.9
- Virus rating (Human alphaherpesvirus 1 [4]): 1.3
- MIC50 (Human alphaherpesvirus 1 [22]): 100 µg/mL (≈ 257 µM)
- MIC50 (Human alphaherpesvirus 1 [12]): 92 µg/mL (≈ 236 µM)

Structure (SMILES): O=c1[nH]c(=O)n(C2CC(CO)CC2O)cc1Br (stereo not given)
- Virus rating (Human alphaherpesvirus 1 [2]): 0

Structure (SMILES): O=c1[nH]c(=O)n(C2CC(CO)C(O)C2O)cc1I (stereo not given)
- Virus rating (Human alphaherpesvirus 1 [2]): 0

Structure (SMILES): Cc1cn(C2CC(CO)C(O)C2O)c(=O)[nH]c1=O (stereo not given)
- Virus rating (Human alphaherpesvirus 1 [2]): 0
